Active and inactive are the calls of the source. The calls are words filed in the database; no cut-off is given here.
Tests used:
[1] = test system: Physalis ixocarpa; assay: Herbicidal activity against Physalis ixocarpa assessed as inhibition of seed respiration during germination after 72 hr by polarographic analysis; assay type: functional, organism-based
[2] = test system: Trifolium pratense; assay: Herbicidal activity against Trifolium pratense var. Kenland (red clover) assessed as inhibition of seed respiration during germination after 72 hr by polarographic analysis; assay type: functional, organism-based
Procedure, shortened: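 Red clover seeds were exposed to the bismuthines during germination, with respiration followed over the imbibition time. Values were taken at 72 h as the concentration giving 50% inhibition of seed respiration, using means of three experiments.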

[3] = test system: Lactuca sativa; assay: Herbicidal activity against Lactuca sativa var.Roman (lettuce) seedlings assessed as inhibition of seed germination at 5 uM after 48 hr; assay type: functional, organism-based
[4] = test system: Lactuca sativa; assay: Herbicidal activity against Lactuca sativa var.Roman (lettuce) seedlings assessed as growth inhibition at 5 uM after 120 hr; assay type: functional, organism-based
[5] = test system: Lactuca sativa; assay: Herbicidal activity against Lactuca sativa var.Roman (lettuce) seedlings assessed as partial inhibition of hypocotyle growth up to 10 uM after 48 hr; assay type: functional, organism-based
[6] = test system: Trifolium pratense; assay: Herbicidal activity against Trifolium pratense var. Kenland (red clover) seedlings assessed as partial inhibition of hypocotyle growth up to 15 uM after 48 hr; assay type: functional, organism-based
[7] = test system: Lolium multiflorum; assay: Herbicidal activity against Lolium multiflorum var. Gulf (Italian ryegrass) assessed as inhibition of seed respiration during germination after 72 hr by polarographic analysis; assay type: functional, organism-based
[8] = test system: Lolium multiflorum; assay: Herbicidal activity against Lolium multiflorum var. Gulf (Italian ryegrass) seedlings assessed as root length rate at 10 uM after 48 hr relative to control; assay type: functional, organism-based
Procedure, shortened: (§1)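 Italian ryegrass seedlings grown with 0, 0.5, 1, 3, 5, 7.5 or 10 µM of each bismuthine. Shoot and root lengths were measured at 48 h and expressed as a percentage of the average untreated control length.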

[9] = test system: Lolium multiflorum; assay: Herbicidal activity against Lolium multiflorum var. Gulf (Italian ryegrass) seedlings assessed as root length rate at 7.5 uM after 48 hr relative to control; assay type: functional, organism-based; procedure, shortened: as §1
[10] = test system: Lolium multiflorum; assay: Herbicidal activity against Lolium multiflorum var. Gulf (Italian ryegrass) seedlings assessed as root length rate at 5 uM after 48 hr relative to control; assay type: functional, organism-based; procedure, shortened: as §1
[11] = test system: Lolium multiflorum; assay: Herbicidal activity against Lolium multiflorum var. Gulf (Italian ryegrass) seedlings assessed as root length rate at 3 uM after 48 hr relative to control; assay type: functional, organism-based; procedure, shortened: as §1
[12] = test system: Lolium multiflorum; assay: Herbicidal activity against Lolium multiflorum var. Gulf (Italian ryegrass) seedlings assessed as root length rate at 1 uM after 48 hr relative to control; assay type: functional, organism-based; procedure, shortened: as §1
[13] = test system: Lolium multiflorum; assay: Herbicidal activity against Lolium multiflorum var. Gulf (Italian ryegrass) seedlings assessed as root length rate at 0.5 uM after 48 hr relative to control; assay type: functional, organism-based; procedure, shortened: as §1
[14] = test system: Lolium multiflorum; assay: Herbicidal activity against Lolium multiflorum var. Gulf (Italian ryegrass) seedlings assessed as shoot length rate at 10 uM after 48 hr relative to control; assay type: functional, organism-based; procedure, shortened: as §1
[15] = test system: Lolium multiflorum; assay: Herbicidal activity against Lolium multiflorum var. Gulf (Italian ryegrass) seedlings assessed as shoot length rate at 5 uM after 48 hr relative to control; assay type: functional, organism-based; procedure, shortened: as §1
[16] = test system: Lolium multiflorum; assay: Herbicidal activity against Lolium multiflorum var. Gulf (Italian ryegrass) seedlings assessed as shoot length rate at 7.5 uM after 48 hr relative to control; assay type: functional, organism-based; procedure, shortened: as §1
[17] = test system: Lolium multiflorum; assay: Herbicidal activity against Lolium multiflorum var. Gulf (Italian ryegrass) seedlings assessed as shoot length rate at 3 uM after 48 hr relative to control; assay type: functional, organism-based; procedure, shortened: as §1
[18] = test system: Lolium multiflorum; assay: Herbicidal activity against Lolium multiflorum var. Gulf (Italian ryegrass) seedlings assessed as shoot length rate at 1 uM after 48 hr relative to control; assay type: functional, organism-based; procedure, shortened: as §1
[19] = test system: Lolium multiflorum; assay: Herbicidal activity against Lolium multiflorum var. Gulf (Italian ryegrass) seedlings assessed as shoot length rate at 0.5 uM after 48 hr relative to control; assay type: functional, organism-based; procedure, shortened: as §1
[20] = test system: Lactuca sativa; assay: Herbicidal activity against Lactuca sativa var.Roman (lettuce) seedlings assessed as seed germination rate at 10 uM after 48 hr relative to control; assay type: functional, organism-based
[21] = test system: Lactuca sativa; assay: Herbicidal activity against Lactuca sativa var.Roman (lettuce) seedlings assessed as seed germination rate at 7.5 uM after 48 hr relative to control; assay type: functional, organism-based
[22] = test system: Lactuca sativa; assay: Herbicidal activity against Lactuca sativa var.Roman (lettuce) seedlings assessed as seed germination rate at 5 uM after 48 hr relative to control; assay type: functional, organism-based
[23] = test system: Radical scavenging activity; assay: Antioxidant activity assessed as DPPH free radical scavenging activity at 5 to 100 uM after 30 min by TLC autographic assay; assay type: functional
[24] = test system: Lactuca sativa; assay: Herbicidal activity against Lactuca sativa var.Roman (lettuce) seedlings assessed as seed germination rate at 3 uM after 48 hr relative to control; assay type: functional, organism-based
[25] = test system: Radical scavenging activity; assay: Antioxidant activity assessed as DPPH free radical scavenging activity at 5 to 100 uM after 30 min by spectrophotometric analysis; assay type: functional
Procedure, shortened: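 DPPH reduction by the compounds was read spectrophotometrically at 517 nm after 30 min. 100% DMSO served as the blank and quercetin as the reference scavenger.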

[26] = test system: Lactuca sativa; assay: Herbicidal activity against Lactuca sativa var.Roman (lettuce) seedlings assessed as seed germination rate at 1 uM after 48 hr relative to control; assay type: functional, organism-based
[27] = test system: Lactuca sativa; assay: Herbicidal activity against Lactuca sativa var.Roman (lettuce) seedlings assessed as seed germination rate at 0.5 uM after 48 hr relative to control; assay type: functional, organism-based
[28] = test system: Lactuca sativa; assay: Herbicidal activity against Lactuca sativa var.Roman (lettuce) seedlings assessed as root length at 75 uM after 120 hr (reference value: 18 to 19 mm); assay type: functional, organism-based
[29] = test system: Lactuca sativa; assay: Herbicidal activity against Lactuca sativa var.Roman (lettuce) seedlings assessed as root length at 50 uM after 120 hr (reference value: 18 to 19 mm); assay type: functional, organism-based
[30] = test system: Lactuca sativa; assay: Herbicidal activity against Lactuca sativa var.Roman (lettuce) seedlings assessed as root length at 25 uM after 120 hr (reference value: 18 to 19 mm); assay type: functional, organism-based
[31] = test system: Lactuca sativa; assay: Herbicidal activity against Lactuca sativa var.Roman (lettuce) seedlings assessed as root length at 10 uM after 120 hr (reference value: 18 to 19 mm); assay type: functional, organism-based
[32] = test system: Lactuca sativa; assay: Herbicidal activity against Lactuca sativa var.Roman (lettuce) seedlings assessed as root length at 5 uM after 120 hr (reference value: 18 to 19 mm); assay type: functional, organism-based
[33] = test system: Lactuca sativa; assay: Herbicidal activity against Lactuca sativa var.Roman (lettuce) seedlings assessed as shoot length at 75 uM after 120 hr (reference value: 27 to 31 mm); assay type: functional, organism-based
[34] = test system: Lactuca sativa; assay: Herbicidal activity against Lactuca sativa var.Roman (lettuce) seedlings assessed as shoot length at 10 uM after 120 hr (reference value: 27 to 31 mm); assay type: functional, organism-based
[35] = test system: Lactuca sativa; assay: Herbicidal activity against Lactuca sativa var.Roman (lettuce) seedlings assessed as shoot length at 5 uM after 120 hr (reference value: 27 to 31 mm); assay type: functional, organism-based
[36] = test system: Lactuca sativa; assay: Herbicidal activity against Lactuca sativa var.Roman (lettuce) assessed as inhibition of seed germination at > 48.8 uM after 48 hr; assay type: functional, organism-based
[37] = test system: Lactuca sativa; assay: Herbicidal activity against Lactuca sativa var.Roman (lettuce) assessed as inhibition of seed germination at > 36.6 uM after 48 hr; assay type: functional, organism-based
[38] = test system: Trifolium pratense; assay: Herbicidal activity against Trifolium pratense var. Kenland (red clover) assessed as inhibition of seed germination at > 18.3 uM after 48 hr; assay type: functional, organism-based
[39] = test system: Phaseolus vulgaris; assay: Herbicidal activity against Phaseolus vulgaris assessed as inhibition of mitochondrial oxygen uptake; assay type: functional, organism-based; conditions: read-out: I50
[40] = test system: Lolium multiflorum; assay: Herbicidal activity against Lolium multiflorum var. Gulf (Italian ryegrass) assessed as inhibition of seed germination after 48 hr; assay type: functional, organism-based; conditions: read-out: I50
[41] = test system: Trifolium pratense; assay: Herbicidal activity against Trifolium pratense var. Kenland (red clover) assessed as inhibition of seed germination after 48 hr; assay type: functional, organism-based; conditions: read-out: I50
[42] = test system: Lactuca sativa; assay: Herbicidal activity against Lactuca sativa var.Roman (lettuce) assessed as inhibition of seed germination after 48 hr; assay type: functional, organism-based; conditions: read-out: I50
[43] = test system: Artemia salina; assay: Toxicity in Artemia salina (brine shrimp) larvae assessed as mortality; assay type: organism-based; conditions: in vivo
Procedure, shortened: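 Brine shrimp lethality test on *Artemia salina* larvae, run across several concentrations up to a top level of 1000 µM. Mortality was scored at each concentration, and LC50 values in µM were derived from the concentration–mortality data.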

Row | Substance | inhibition [1] | inhibition [2] | inhibition [7] | Activity [8] [%] | Activity [9] [%] | Activity [10] [%] | Activity [11] [%] | Activity [12] [%] | Activity [13] [%] | Activity [14] [%] | Activity [15] [%] | Activity [16] [%] | Activity [17] [%] | Activity [18] [%] | Activity [19] [%] | Activity [20] [%] | Activity [21] [%] | Activity [22] [%] | Activity [23] | Activity [24] [%] | also measured
1 | TRIS(1-METHYL-2-PYRROLYL)BISMUTH [listing 1 of 2 here] | Active | Dose-dependent effect | inactive | 34 | 60 | 46 | 76 | 78 | 112 | 28 | 66 | 64 | 82 | 84 | 93 | 60 | 65 | 76 | inactive | 80 | inhibition [3]: Active; inhibition [4]: 30%; growth inhibition (GI) [5]: Active; growth inhibition (GI) [6]: Active; Activity [25]: Active; Activity [26]: 85%; Activity [27]: 85%; Activity [28]: 0 mm; Activity [29]: 0 mm; Activity [30]: 0 mm; Activity [31]: 11 mm; Activity [32]: 30 mm; Activity [33]: 0 mm; Activity [34]: 9 mm; Activity [35]: 29 mm
2 | TRIS(2-FURYL)BISMUTH | Active | Dose-dependent effect | inactive | 30 | 44 | 66 | 86 | 70 | 78 | 24 | 55 | 53 | 79 | 75 | 82 | 35 | 35 | 70 | Active | 80 | Activity [25]: Active; Activity [26]: 95%; Activity [27]: 95%; Activity [28]: 0 mm; Activity [29]: 0 mm; Activity [30]: 0 mm; Activity [31]: 7 mm; Activity [32]: 32 mm; Activity [33]: 0 mm; Activity [34]: 11 mm; Activity [35]: 24 mm; inhibition [36]: 100%; inhibition [37]: Active; inhibition [38]: 100%
3 | TRIS(1-METHYL-2-PYRROLYL)BISMUTH [listing 2 of 2 here] | – | – | – | – | – | – | – | – | – | – | – | – | – | – | – | – | – | – | – | – | IC50 ([2]; read-out: I50): 8.4 µM; IC50 [39]: 17.1 µM; IC50 [40]: 33.8 µM; IC50 [41]: 7.5 µM; IC50 [42]: 34 µM; LC50 [43]: 638 µM
